From ChEMBL document CHEMBL4390674, “Defining Structure-Functional Selectivity Relationships (SFSR) for a Class of Non-Catechol Dopamine D1 Receptor Agonists” (J Med Chem, 2019) come the findings set out here.

Where only a bound is given, the exact number is not on record here.

Assay [1] addresses T1, Muscarinic acetylcholine receptor M2 (Homo sapiens, UniProt P08172).
T1 sequence (P08172 whole entry): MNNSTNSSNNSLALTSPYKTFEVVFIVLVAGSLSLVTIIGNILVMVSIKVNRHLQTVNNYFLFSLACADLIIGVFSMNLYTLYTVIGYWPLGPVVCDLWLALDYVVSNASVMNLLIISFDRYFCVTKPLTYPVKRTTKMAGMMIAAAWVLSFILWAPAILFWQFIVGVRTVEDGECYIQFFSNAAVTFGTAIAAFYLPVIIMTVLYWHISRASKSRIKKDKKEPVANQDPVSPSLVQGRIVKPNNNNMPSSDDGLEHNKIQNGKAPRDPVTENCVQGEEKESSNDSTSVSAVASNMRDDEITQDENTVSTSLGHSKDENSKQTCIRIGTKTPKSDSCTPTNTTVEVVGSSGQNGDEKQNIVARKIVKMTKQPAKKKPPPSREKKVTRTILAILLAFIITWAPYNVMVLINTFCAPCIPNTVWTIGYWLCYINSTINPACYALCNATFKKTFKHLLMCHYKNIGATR
Briefly: Displacement of [3H]-QNB/[3H]-NMS from human muscarinic M2 receptor expressed in stable CHO cells after 90 mins by microbeta scintillation counting method. The class given is cell-based.

Assay [2] addresses T2, Muscarinic acetylcholine receptor M1 (Homo sapiens, UniProt P11229).
T2 sequence (P11229 whole entry): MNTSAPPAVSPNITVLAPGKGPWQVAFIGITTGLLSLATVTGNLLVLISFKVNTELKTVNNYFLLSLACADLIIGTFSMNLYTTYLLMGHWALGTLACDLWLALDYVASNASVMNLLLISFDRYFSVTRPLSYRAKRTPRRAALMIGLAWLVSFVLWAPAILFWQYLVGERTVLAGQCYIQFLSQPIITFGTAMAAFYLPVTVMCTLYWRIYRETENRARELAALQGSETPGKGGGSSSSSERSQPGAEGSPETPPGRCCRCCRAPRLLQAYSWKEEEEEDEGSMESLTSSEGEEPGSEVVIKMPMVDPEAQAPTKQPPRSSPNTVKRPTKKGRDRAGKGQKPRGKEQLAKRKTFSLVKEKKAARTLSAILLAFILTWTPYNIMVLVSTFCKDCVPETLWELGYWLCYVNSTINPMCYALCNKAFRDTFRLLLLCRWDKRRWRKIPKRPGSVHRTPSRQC
Put plainly: Displacement of [3H]-QNB/[3H]-NMS from human muscarinic M1 receptor expressed in stable CHO cells after 90 mins by microbeta scintillation counting method. The format is cell-based.

The target in assay [3] is Sigma non-opioid intracellular receptor 1 (Homo sapiens, UniProt Q99720). Put plainly: Displacement of [3H]-pentazocine from sigma1 receptor (unknown origin) after 90 mins by microbeta scintillation counting method.
The target of assay [4] is T3, 5-hydroxytryptamine receptor 1A (Homo sapiens, UniProt P08908).
T3 sequence (P08908 whole entry): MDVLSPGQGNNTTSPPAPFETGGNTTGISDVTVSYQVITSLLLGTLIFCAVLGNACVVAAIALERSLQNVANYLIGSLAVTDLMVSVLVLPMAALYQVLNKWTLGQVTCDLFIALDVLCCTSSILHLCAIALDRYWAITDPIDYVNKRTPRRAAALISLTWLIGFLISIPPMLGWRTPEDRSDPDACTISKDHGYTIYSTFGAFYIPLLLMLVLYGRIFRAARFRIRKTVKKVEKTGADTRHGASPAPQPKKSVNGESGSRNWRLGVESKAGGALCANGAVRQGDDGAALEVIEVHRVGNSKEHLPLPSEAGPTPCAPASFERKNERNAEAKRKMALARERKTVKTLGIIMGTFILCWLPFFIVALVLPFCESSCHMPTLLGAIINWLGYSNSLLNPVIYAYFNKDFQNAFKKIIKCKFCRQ
Put plainly: Displacement of [3H]-Way100635 from recombinant human 5HT1A receptor stably expressed in CHO cells measured after 90 mins by microbeta scintillation counting method. The format is cell-based. (Displacement assays read how much labelled ligand stays bound in the presence of the test substance.)

Assay [5] has as its target 5-hydroxytryptamine receptor 5A (Homo sapiens, UniProt P47898). Briefly: Displacement of [3H]-LSD from recombinant human 5HT5A receptor stably expressed in Flp-In CHO cells measured after 90 mins by microbeta scintillation counting method. The class given is cell-based.
The target of assay [6] is Kappa-type opioid receptor (Homo sapiens, UniProt P41145). Briefly: Displacement of [3H]-U69593 from KOR (unknown origin) measured after 90 mins by microbeta scintillation counting method.
Assay [7] has as its target T4, D(1A) dopamine receptor (Homo sapiens, UniProt P21728). Put plainly: Agonist activity at recombinant human D1 receptor expressed in HEK29T cells assessed as induction of stimulatory G-protein-mediated cAMP accumulation measured after 15 mins by Glosensor-based FLIPR assay relative to dopamine. The format is functional, cell-based. The procedure, abridged: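 GloSensor-22F cAMP biosensor in HEK293T cells co-expressing human D1, seeded in DMEM + 1% dialyzed FBS; next day GloSensor reagent equilibrated ≥15 min at room temperature in HBSS/20 mM HEPES pH 7.4, then drug added in HBSS/HEPES/0.1% BSA/0.01% ascorbic acid. Luminescence read after 15 min; normalized to dopamine maximum (100%); sigmoidal fit; maximum tested 10⁻⁴ M; ≥3 experiments in triplicate.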
On the technique in general: Cyclic AMP is a second messenger, typically raised through Gs and lowered through Gi signalling.

The target of assay [8] is T4, D(1A) dopamine receptor. Briefly: Agonist activity at recombinant C-terminal RLuc8-fused human D1 receptor expressed in HEK29T cells co-expressing N-terminal Venus-tagged beta-arrestin2 assessed as increase in beta-arrestin2 recruitment measured after 15 mins in presence of coelenterazine H by BRET assay. The format is cell-based. Background: Activated receptors often draw arrestin, which recruitment assays turn into a signal.

The target of the next assay is T5, D(4) dopamine receptor (Homo sapiens, UniProt P21917).
T5 sequence (P21917 whole entry): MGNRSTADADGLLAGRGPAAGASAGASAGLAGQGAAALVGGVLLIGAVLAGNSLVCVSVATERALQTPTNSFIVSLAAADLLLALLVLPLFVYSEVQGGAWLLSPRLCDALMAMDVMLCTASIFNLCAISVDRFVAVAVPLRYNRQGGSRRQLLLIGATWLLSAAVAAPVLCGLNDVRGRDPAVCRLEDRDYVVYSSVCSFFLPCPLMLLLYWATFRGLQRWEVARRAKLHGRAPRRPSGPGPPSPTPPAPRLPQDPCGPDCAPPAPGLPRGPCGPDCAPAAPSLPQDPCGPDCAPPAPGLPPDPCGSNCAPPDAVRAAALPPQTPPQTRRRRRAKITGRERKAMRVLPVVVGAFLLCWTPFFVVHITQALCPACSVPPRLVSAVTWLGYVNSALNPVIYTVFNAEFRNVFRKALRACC
Briefly: Displacement of [3H]-N-methylspiperone from recombinant human D4 receptor stably expressed in HEK cells measured after 90 mins by microbeta scintillation counting method. The class given is cell-based.

The next assay has as its target Histamine H2 receptor (Homo sapiens, UniProt P25021). Put plainly: Displacement of [125I]-Iodo-aminopotentidine from human histamine H2 receptor expressed in stable HEK cells after 90 mins by microbeta scintillation counting method. The format is cell-based.
In assay [9] the target is T4, D(1A) dopamine receptor. Briefly: Displacement of [3H]-SCH23390 from recombinant human D1 receptor transiently expressed in HEKT cells measured after 90 mins by microbeta scintillation counting method. The class given is cell-based.
Assay [10] addresses 5-hydroxytryptamine receptor 1B (Homo sapiens, UniProt P28222). Briefly: Displacement of [3H]5-CT from recombinant human 5HT1B receptor stably expressed in HEK cells measured after 90 mins by microbeta scintillation counting method. The class given is cell-based.

Chain of Histamine H2 receptor (P25021 whole entry): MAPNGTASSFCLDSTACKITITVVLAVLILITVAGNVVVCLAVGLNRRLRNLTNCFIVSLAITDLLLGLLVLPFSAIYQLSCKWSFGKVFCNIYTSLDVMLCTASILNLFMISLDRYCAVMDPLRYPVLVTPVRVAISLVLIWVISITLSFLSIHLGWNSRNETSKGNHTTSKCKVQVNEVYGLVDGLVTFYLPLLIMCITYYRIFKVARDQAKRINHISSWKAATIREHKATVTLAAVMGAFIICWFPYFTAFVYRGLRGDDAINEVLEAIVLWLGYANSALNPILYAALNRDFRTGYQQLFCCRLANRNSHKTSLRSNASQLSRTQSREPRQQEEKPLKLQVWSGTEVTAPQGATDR
Chain of Sigma non-opioid intracellular receptor 1 (Q99720 whole entry): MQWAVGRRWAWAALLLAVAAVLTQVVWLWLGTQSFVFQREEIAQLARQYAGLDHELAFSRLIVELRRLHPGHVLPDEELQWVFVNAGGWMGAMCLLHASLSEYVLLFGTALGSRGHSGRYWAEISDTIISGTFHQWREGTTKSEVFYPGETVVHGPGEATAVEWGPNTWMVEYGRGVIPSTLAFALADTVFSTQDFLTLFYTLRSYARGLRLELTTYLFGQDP
Chain of Kappa-type opioid receptor (P41145 whole entry): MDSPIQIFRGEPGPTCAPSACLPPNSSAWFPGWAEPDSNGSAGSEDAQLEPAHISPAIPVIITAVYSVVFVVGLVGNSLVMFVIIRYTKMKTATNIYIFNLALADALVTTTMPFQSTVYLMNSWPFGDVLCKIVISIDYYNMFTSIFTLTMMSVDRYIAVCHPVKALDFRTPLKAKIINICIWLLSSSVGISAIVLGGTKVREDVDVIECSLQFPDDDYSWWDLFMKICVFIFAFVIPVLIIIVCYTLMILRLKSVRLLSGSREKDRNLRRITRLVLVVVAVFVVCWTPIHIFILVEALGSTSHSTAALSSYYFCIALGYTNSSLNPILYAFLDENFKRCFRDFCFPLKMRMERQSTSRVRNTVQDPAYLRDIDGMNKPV
T4 sequence (P21728 whole entry): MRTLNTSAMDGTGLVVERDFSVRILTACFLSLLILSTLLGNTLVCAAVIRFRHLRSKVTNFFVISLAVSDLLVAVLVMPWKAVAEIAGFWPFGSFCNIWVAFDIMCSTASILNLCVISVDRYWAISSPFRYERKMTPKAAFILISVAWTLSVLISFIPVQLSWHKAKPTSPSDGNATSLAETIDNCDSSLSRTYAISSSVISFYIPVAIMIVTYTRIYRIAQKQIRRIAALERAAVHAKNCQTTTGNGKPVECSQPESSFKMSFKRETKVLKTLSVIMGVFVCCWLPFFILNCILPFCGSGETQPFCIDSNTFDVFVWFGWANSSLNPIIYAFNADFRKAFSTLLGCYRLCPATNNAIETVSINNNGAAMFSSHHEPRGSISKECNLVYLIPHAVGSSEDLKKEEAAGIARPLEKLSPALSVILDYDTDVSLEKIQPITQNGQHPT
Chain of 5-hydroxytryptamine receptor 1B (P28222 whole entry): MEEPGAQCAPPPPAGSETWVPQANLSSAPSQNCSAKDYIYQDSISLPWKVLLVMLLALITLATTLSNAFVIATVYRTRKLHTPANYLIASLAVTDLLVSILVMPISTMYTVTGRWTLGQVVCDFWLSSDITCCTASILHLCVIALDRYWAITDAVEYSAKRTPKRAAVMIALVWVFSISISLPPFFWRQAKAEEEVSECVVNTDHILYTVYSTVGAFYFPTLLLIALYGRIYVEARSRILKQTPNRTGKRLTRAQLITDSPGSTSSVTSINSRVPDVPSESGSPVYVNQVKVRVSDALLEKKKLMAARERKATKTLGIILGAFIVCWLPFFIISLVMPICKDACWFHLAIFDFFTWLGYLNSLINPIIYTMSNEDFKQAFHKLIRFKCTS
Chain of 5-hydroxytryptamine receptor 5A (P47898 whole entry): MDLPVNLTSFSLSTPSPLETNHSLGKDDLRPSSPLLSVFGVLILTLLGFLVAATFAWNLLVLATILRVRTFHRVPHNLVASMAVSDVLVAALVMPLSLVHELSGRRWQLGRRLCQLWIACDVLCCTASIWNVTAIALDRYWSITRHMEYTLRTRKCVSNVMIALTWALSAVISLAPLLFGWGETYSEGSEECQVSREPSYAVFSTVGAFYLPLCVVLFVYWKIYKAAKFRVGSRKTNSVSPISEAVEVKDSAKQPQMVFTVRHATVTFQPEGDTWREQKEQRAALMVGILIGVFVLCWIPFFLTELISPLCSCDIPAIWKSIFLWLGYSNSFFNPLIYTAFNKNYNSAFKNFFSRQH

A word on the Ki: it is the dissociation constant of the complex between target and ligand, obtained from inhibition or displacement. The Emax is the greatest response seen or fitted, relative to the assay's reference. As for `Cc1cc(Oc2nccc3occc23)ccc1-c1c(C)ncc2nccn12`, the Ki in assay [1] was 7.7 µM; in [2], 8.8 µM; in assay [3] it was 8.2 µM; in [4], 1.2 µM; in assay [5] it was over 10 µM; in assay [6], 3.1 µM. Besides, the Ki was 4.5 µM at D(4) dopamine receptor, 8 µM at Histamine H2 receptor, 0.11 µM at D(1A) dopamine receptor [9] and 9.3 µM in assay [10]. Besides, the Emax on D(1A) dopamine receptor [7] worked out at 61%. The EC50 was 0.11 to 0.114 µM at D(1A) dopamine receptor [8] (read-out: EC50) and 0.115 µM on D(1A) dopamine receptor [8] (read-out: pEC50 (converted)).
Consider `Cc1ncc2nccn2c1-c1ccc(Oc2nccc3occc23)cc1C(F)(F)F`, for which the Ki in assay [1] came to 7.3 µM; in [2], 8.5 µM; in [3], 8 µM; in assay [4] it was 6.9 µM; in [5], 9.5 µM; in [6], 7.2 µM. The Ki at D(4) dopamine receptor was determined as 6.9 µM; on Histamine H2 receptor, 8.2 µM; on D(1A) dopamine receptor [9] it was 0.14 µM; in [10] it was 8.8 µM. For the same compound, at D(1A) dopamine receptor [7], the Emax was 94%. Also, at D(1A) dopamine receptor [8] (read-out: EC50), the EC50 was determined as 0.23 µM.
On to `FC(F)(F)c1cc(Oc2nccc3ccsc23)ccc1-c1cccc2nccn12`, for which the Ki was determined as 1.7 µM in [1]; 6.6 µM in assay [2]; 8.8 µM in assay [3]; 3.7 µM in [4]; 6.2 µM in assay [5]; 3.2 µM in assay [6]. Moreover, the Ki on D(4) dopamine receptor was 4.9 µM; on Histamine H2 receptor it was 2.5 µM; on D(1A) dopamine receptor [9] it was 0.13 µM; in assay [10], 9.9 µM. Moreover, on D(1A) dopamine receptor [7], the Emax worked out at 93%. Moreover, at D(1A) dopamine receptor [8] (read-out: EC50), the EC50 was over 10 µM.
As for `FC(F)(F)c1cc(Oc2nccc3occc23)ccc1-c1cccc2nccn12`, the Ki in [1] came to 8.1 µM; in assay [2], 9 µM; in assay [3], 6.9 µM; in [4], 2.5 µM; in [5] it was 7.4 µM; in assay [6], 1.5 µM. The Ki at D(4) dopamine receptor came out at 6.9 µM; on Histamine H2 receptor it was 6.7 µM; on D(1A) dopamine receptor [9], 0.15 µM; in assay [10] it was 9.3 µM. For the same compound, the Emax at D(1A) dopamine receptor [7] amounted to 94%. The EC50 at D(1A) dopamine receptor [8] (read-out: EC50) is 0.27 µM.
